Experimental data taken from ChEMBL document CHEMBL1143772, “Samarium(II) promoted stereoselective synthesis of antiproliferative cis-beta-alkoxy-gamma-alkyl-gamma-lactones” (2007).

Legend:
Type in all cases: functional
A2780 = test: Antiproliferative activity against human A2780 cells after 48 hrs by SRB assay; details: A2780, 48 h; for CC50: read-out: LC50 (the source's name)
How it was run: (§1)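 NCI protocol, SRB read-out after 48 h continuous drug exposure; top test concentration 100 µM. A dose–response curve gives percentage growth (PG). GI50, TGI and LC50 are the concentrations at PG +50, 0 and −50. Values in µM, means of two to four experiments with standard deviation.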

SW1573 = test: Antiproliferation activity against human SW1573 cells after 48 hrs by SRB assay; details: SW1573, 48 h; how it was run: as §1
WiDr = test: Antiproliferation activity against human WiDr cells after 48 hrs by SRB assay; details: for CC50: read-out: LC50 (the source's name); how it was run: as §1

## CCCCCCC[C@H]1OC(=O)C[C@H]1OC1C=CCCC1 (some centres not stated)
A2780
  GI50: 84 µM
SW1573
  GI50: 23 µM
  LC50 (concentration giving 50% net cell kill): 95 µM
  TGI: 49 µM

## C=CCC(C)O[C@@H]1CC(=O)O[C@@H]1CCCCCCC (some centres not stated)
WiDr
  GI50: 39 µM
A2780
  GI50: 48 µM
SW1573
  GI50: 33 µM
  TGI: 83 µM

## CCCCCCC[C@H]1OC(=O)C[C@H]1OC1CCCCC1
WiDr
  GI50: 16 µM
  TGI: 33 µM
  CC50: 71 µM
A2780
  GI50: 16 µM
  TGI: 31 µM
  CC50: 61 µM
SW1573
  GI50: 18 µM
  LC50 (concentration giving 50% net cell kill): 71 µM
  TGI: 36 µM

## C=CC(CCCCC)O[C@@H]1CC(=O)O[C@@H]1CCCCCCC (some centres not stated)
WiDr
  GI50: 27 µM
  TGI: 81 µM
  CC50: 97 µM
A2780
  GI50: 19 µM
  TGI: 42 µM
  CC50: 88 µM
SW1573
  GI50: 27 µM
  LC50 (concentration giving 50% net cell kill): 96 µM
  TGI: 78 µM

## CCCCCCC[C@H]1OC(=O)C[C@H]1OCc1ccccc1
WiDr
  GI50: 44 µM
A2780
  GI50: 63 µM
SW1573
  GI50: 52 µM

## C#CC(CCCCCCC)O[C@@H]1CC(=O)O[C@@H]1CCCCCCC (some centres not stated)
WiDr
  GI50: 32 µM
  TGI: 86 µM
A2780
  GI50: 22 µM
  TGI: 51 µM
  CC50: 80 µM
SW1573
  GI50: 32 µM
  LC50 (concentration giving 50% net cell kill): 97 µM
  TGI: 83 µM
